Laboratory results from ChEMBL document CHEMBL1142636 (2000).
The source made the active and inactive calls.

Legend:
Assay type in all cases: functional
MDA-MB-231 = assay: Growth inhibition of human MDA-MB-231 cells
SK-OV-3 = assay: Growth inhibition of human SK-OV-3 cells
Summary of the method: (§1)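 Tested at the NCI in its human disease-oriented in vitro screen of 60 tumour cell lines, following the Monks et al. methods. Activity is expressed as GI50, given as log molar values.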

LOX IMVI = assay: Growth inhibition of human LOX IMVI cells
UO-31 = assay: Growth inhibition of human UO31 cells; summary of the method: as §1
SR = assay: Growth inhibition of human SR cells; summary of the method: as §1
SW-620 = assay: Growth inhibition of human SW620 cells; summary of the method: as §1
HCT-116 = assay: Growth inhibition of human HCT116 cells
TK-10 = assay: Growth inhibition of human TK10 cells; summary of the method: as §1
M14 = assay: Growth inhibition of human M14 cells
Hs-578T = assay: Growth inhibition of human HS578T cells
SF-295 = assay: Growth inhibition of human SF295 cells; summary of the method: as §1
NCI-H23 = assay: Growth inhibition of human NCI-H23 cells
MDA-MB-435 = assay: Growth inhibition of human MDA-MB-435 cells
XF498 = assay: Growth inhibition of human XF498 cells; summary of the method: as §1
HCC 2998 = assay: Growth inhibition of human HCC2998 cells
OVACR8 = assay: Growth inhibition of human OVACR8 cells
SF-268 = assay: Growth inhibition of human SF268 cells; summary of the method: as §1
K562 = assay: Growth inhibition of human K562 cells
SK-MEL-28 = assay: Growth inhibition of human SK-MEL-28 cells; summary of the method: as §1
UACC-62 = assay: Growth inhibition of human UACC62 cells; summary of the method: as §1
MCF7 = assay: Growth inhibition of human MCF7 cells
HOP-62 = assay: Growth inhibition of human HOP62 cells
PC-3 = assay: Growth inhibition of human PC3 cells
SNB-19 = assay: Growth inhibition of human SNB19 cells; summary of the method: as §1
DU-145 = assay: Growth inhibition of human DU145 cells
DMS144 = assay: Growth inhibition of human DMS144 cells
OVACR3 = assay: Growth inhibition of human […] cells
OVACR5 = assay: Growth inhibition of human OVACR5 cells
DMS-273 = assay: Growth inhibition of human DMS273 cells
Malme-3M = assay: Growth inhibition of human MALME-3M cells
NCI/ADR-RES = assay: Growth inhibition of human MCF7/ADR-RES cells
IGROV-1 = assay: Growth inhibition of human IGROV1 cells
786-0 = assay: Growth inhibition of human 786-0 cells
KM-20L2 = assay: Growth inhibition of human KM20L2 cells
MOLT-4 = assay: Growth inhibition of human MOLT4 cells
KM12 = assay: Growth inhibition of human KM12 cells
DLD-1 = assay: Growth inhibition of human DLD1 cells
M19-MEL = assay: Growth inhibition of human M19-MEL cells
HT-29 = assay: Growth inhibition of human HT29 cells
NCI-H226 = assay: Growth inhibition of human NCI-H226 cells
UACC-257 = assay: Growth inhibition of human UACC257 cells; summary of the method: as §1
SF-539 = assay: Growth inhibition of human SF539 cells; summary of the method: as §1
MDA-N = assay: Growth inhibition of human MDA-N cells
HOP-92 = assay: Growth inhibition of human HOP92 cells
A549 = assay: Growth inhibition of human A549 cells
ACHN = assay: Growth inhibition of human ACHN cells
BT-549 = assay: Growth inhibition of human BT549 cells
RXF 393 = assay: Growth inhibition of human […] cells
A498 = assay: Growth inhibition of human A498 cells
EKVX = assay: Growth inhibition of human EKVX cells
HCT-15 = assay: Growth inhibition of human HCT15 cells
CCRF-CEM = assay: Growth inhibition of human CCRF-CEM cells
NCI-H322M = assay: Growth inhibition of human NCI-H322M cells
RPMI8266 = assay: Growth inhibition of human RPMI8266 cells
SK-MEL-2 = assay: Growth inhibition of human SK-MEL-2 cells; summary of the method: as §1
CAKI-1 = assay: Growth inhibition of human CAKI1 cells
OVACR4 = assay: Growth inhibition of human OVACR4 cells
COLO 205 = assay: Growth inhibition of human COLO205 cells
T47D = assay: Growth inhibition of human T47D cells; summary of the method: as §1
NCI-H522 = assay: Growth inhibition of human NCI-H522 cells
LXFL 529 = assay: Growth inhibition of human LXFL529 cells
SK-MEL-5 = assay: Growth inhibition of human SK-MEL-5 cells; summary of the method: as §1
SNB-75 = assay: Growth inhibition of human SNB75 cells; summary of the method: as §1
SN12C = assay: Growth inhibition of human SN12C cells; summary of the method: as §1
HOP-18 = assay: Growth inhibition of human HOP18 cells
NCI-H460 = assay: Growth inhibition of human NCI-H460 cells
HL-60(TB) = assay: Growth inhibition of human HL60(TB) cells
U-251 = assay: Growth inhibition of human U251 cells; summary of the method: as §1

Measured: Activity

Cc1cc2c([nH]c3ccccc32)c2c1OC(C)(C)[C@H]1[C@H]3CC(C)(C)Oc4c(C)cc5c6ccccc6n(c5c43)[C@@H]21
inactive: all assays above
